This series can be described thus: Toxicity liver stage against HepG2, at 10uM. Also on record: test concentration 10 uM, cell line HepG2-A16-CD81EGFP. The series is classed as cell-based. Conditions: human, HepG2-A16-CD81EGFP cells; read-out: INHIBITION
The gist of the method:
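Uninfected HepG2-A16-CD81EGFP cells, 3 × 10^3 per well, 1536-well, plated on prespotted compound at 10 μM final, parasite-free screening media added to match infected plates; puromycin 10 μM positive, DMSO 0.5% negative; run in parallel with 48 h PbLuc assay at 37 °C, 5% CO2; viability by CellTiter-Glo luminescence, normalized to controls.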

The structures appear in SMILES notation.

For the compound `CCn1c(CN2CCCC2)nnc1C1CCN(Cc2ccncc2)CC1`, the cytotoxicity at 10 µM is -0.384%.
In the case of `O=C(Nc1ccccc1C(=O)NCCN1CCOCC1)c1ccco1`, the cytotoxicity at 10 µM was -0.972%.
As for `O=C(NCc1ccccn1)NCC(O)c1ccccc1C(F)(F)F` (stereo not given), the cytotoxicity at 10 µM was -0.36%.
The same measure for `O=C(c1cncc(N2CCC(O)(CO)CC2)n1)N1CCCC1`: -7.71%; for `O=S(=O)(N1CCCC1)N1C[C@@H](c2cccc(F)c2)[C@@H]2NCCCCC[C@H]21`: -25%; for `Cc1cc(S(C)(=O)=O)c(C)c(S(=O)(=O)N2CCCC(C)C2)c1` (stereo not given): 22.6%.
On to `CNC(=O)C1CCN(c2cc(C3CCNCC3)nc(C)n2)C1` (stereo not given), for which the cytotoxicity at 10 µM is -6.43%.
As to `CN(C)CCNc1cc(-c2ncccc2C(F)(F)F)c2cc[nH]c2n1`, the cytotoxicity at 10 µM is 7.2%.
`Cc1n[nH]c(C)c1CC(=O)NCCc1ccccc1`: the cytotoxicity at 10 µM was found to be 13.7%.
As to `N#Cc1ncn(CC(=O)N2CCCC2c2cccs2)n1` (stereo not given), the cytotoxicity at 10 µM was -21.7%.
The same measure for `COCCN(C)Cc1ccc(OC)c(OC(F)F)c1`: -5.5%; for `CC(C)Nc1ncnc2c1CCN(Cc1nccn1C)CC2`: 0.507%; for `CN(Cc1ccco1)C(=O)CN1CCCCC1Cn1cccn1` (stereo not given): 2.91%.
The same measure for `CCN1CCCC1CNCc1cc2cc(OC)ccc2[nH]c1=O` (stereo not given): -10.2%; for `CCc1nc(CN2CCCN(Cc3noc(C4CC4)n3)CC2)cs1`: -7.35%.
Consider `CCOc1ccc(Cl)cc1C(C(=O)O)N1CCCC1` (stereo not given), for which the cytotoxicity at 10 µM was found to be 0.95%.
The result for `O=C(NCCS(=O)(=O)N1CCN(c2ncccn2)CC1)c1ccccc1` reads -3.28%.
The result for `CCCN(CCO)S(=O)(=O)c1ccc2[nH]c(=O)[nH]c2c1` reads -0.24%.
The result for `COC(=O)c1cccc(C(=O)N(C)Cc2ccsc2)c1` reads 10.7%; that for `N#Cc1ccc(OCC(O)CN2CCC(Cn3cccn3)CC2)cc1` (stereo not given), -0.775%; that for `Cc1ccccc1CN1CCC2(CCCN2C(=O)C(C)C)CC1`, 11.7%.
Regarding `COc1ccc(CN2CC[C@H]3O[C@@H](C(=O)NCC4CC4)CC[C@H]32)cc1`, the cytotoxicity at 10 µM was 7.31%.
The same measure for `COc1ccc(C(=O)N2CCCC(n3nc(C)nc3C)C2)c(OC)c1` (stereo not given): -18.2%.
The same measure for `Cc1cnn(C2CN(c3nc(C)cc(N(C)C)n3)C2)c1`: -5.12%; for `CCC(C)n1cnc(S(=O)(=O)N(Cc2cccnc2)C(C)C)c1` (stereo not given): 0.075%; for `CC1CCCN(C(=O)c2occc2COc2cccc(C#N)c2)C1` (stereo not given): 4.57%.
Take `Cc1nc(CN(CCc2ccccc2)C2CCN(C)CC2)no1`: the cytotoxicity at 10 µM is -4%.
With `Cc1ccc(CN2CC[C@H]3[C@H]2CC(=O)N3c2ccsc2)o1`, the cytotoxicity at 10 µM worked out at 1.12%.
The same measure for `O=C(NCc1cccc(N2CC=CC2)c1)NCC(F)(F)F`: 8.89%.
Take `O=C(Cc1csc(-c2ccco2)n1)N1CCN(c2nccs2)CC1`: the cytotoxicity at 10 µM was -9.26%.
Turning to `CCCS(=O)(=O)N1CCN(c2ccnc(N3CCCC3)n2)CC1`, the cytotoxicity at 10 µM was -11.3%.
Turning to `Cc1nnc(NCC2(c3ccccc3)CCC2)c(C#N)c1C`, the cytotoxicity at 10 µM came to 19.9%.
For the compound `CCOC(=O)N1CCN(CC(=O)Nc2nnc(C)s2)CC1`, the cytotoxicity at 10 µM is 1.31%.
Take `CCc1ccc(C(=O)N2CC[C@](C)(O)[C@H](C)C2)[nH]1`: the cytotoxicity at 10 µM amounted to 2.27%.
In the case of `CN(C)c1cc(C2CCCN2C(=O)c2ccc(=O)n(C)c2)ccn1` (stereo not given), the cytotoxicity at 10 µM was -23.9%.
With `CS(=O)(=O)N1CCCC(Cc2ccnc(Nc3ccccn3)c2)C1` (stereo not given), the cytotoxicity at 10 µM was 5.46%.
The same measure for `O=C(N1CCCC1)N1C[C@H]2CCC[C@@]2(COCc2ccccn2)C1`: -106%; for `CCOc1ccc(Cl)c(C(=O)NCc2ccc(C(=O)NC)cc2)n1`: -9.88%; for `COc1ccc(-c2noc([C@@H]3C[C@@H](O)CN3C3CCOCC3)n2)cc1`: -1.7%.
The same measure for `CCOC(=O)N1CCCC2(CCCNC2)C1` (stereo not given): 2.11%.
On to `O=C(c1cocn1)N1C[C@H]2CCC[C@@]2(COCc2cccnc2)C1`, for which the cytotoxicity at 10 µM amounted to 7.35%.
The result for `CCCS(=O)(=O)N1CCC2(CN(c3ccccc3)C(=O)CN2C)C1` (stereo not given) reads 4.15%.
`CCCNC(=O)N1CCC(c2nnc(Cn3cccn3)n2C2CC2)CC1`: the cytotoxicity at 10 µM is -7.92%.
For the compound `Cc1ccc(N2CCCC3(CCN(C(=O)c4sccc4C)C3)C2)nn1` (stereo not given), the cytotoxicity at 10 µM was -107%.
On to `Cc1n[nH]c(CN2CCN(C(=O)C3CCC3)[C@@H]3CS(=O)(=O)C[C@@H]32)n1`, for which the cytotoxicity at 10 µM is -10.8%.
The result for `O=C(NCCCSC1CCCCC1)C1NCCc2[nH]cnc21` (stereo not given) reads -0.283%.
The result for `COCC(=O)N1CCN(Cc2coc(-c3cccc(F)c3)n2)CC1` reads -7.16%; that for `CNC(=O)NCC1CCC2(CCN(C(=O)c3ccccn3)CC2)CO1` (stereo not given), -102%; that for `Cc1cc(N2CCN(Cc3cn(C)nc3C)CC2)cc(C2CCCN2)n1` (stereo not given), 0.525%.
As for `Cn1ncc2c(N[C@@H]3CS(=O)(=O)C[C@H]3O)nc(C(C)(C)C)nc21`, the cytotoxicity at 10 µM was -1.32%.
The same measure for `CSc1ccc(CN(C(=O)c2cc[nH]n2)C2CC2)cc1`: -44.4%; for `Cn1cc(CN2C[C@H]3CCC[C@@H](CNc4nccn4C)[C@H]3C2)cn1`: 10.9%.
On to `Cc1cc(CSCc2ccccn2)on1`, for which the cytotoxicity at 10 µM is 7.69%.
`CCN(C(=O)c1cc2c([nH]c1=O)CCCC2=O)C1CCCCC1`: the cytotoxicity at 10 µM was -4.07%.
The same measure for `CN1CCOCC2(CCN(Cc3ccc[nH]3)CC2)C1`: 0.442%; for `CCn1cc(CN2CCCN(C(=O)c3sccc3C#N)CC2)cn1`: -6.41%.
The same measure for `CC1CCN(C)c2ccccc2N1C(=O)c1ccnc(-n2cncn2)c1` (stereo not given): 2.37%; for `Cc1cc(-c2ccc(=O)n(CCNC(=O)C3CCC3)n2)c(C)o1`: -2.32%; for `COCc1cnc2n1CCN(C(=O)C1=CCCCC1)C2C` (stereo not given): -2.93%.
For `CC(C)CN1CCn2c(COCc3cccnc3)nnc2C1`, the cytotoxicity at 10 µM amounted to 5.8%.
On to `NS(=O)(=O)c1cc(C(=O)N2CCCCC2)cs1`, for which the cytotoxicity at 10 µM is -0.174%.
In the case of `Cc1noc([C@H]2C[C@H]3OCC[C@H]3N(Cc3scnc3C)C2)n1`, the cytotoxicity at 10 µM was -73.4%.
The same measure for `CNC(=O)c1ccc(CN2CCN(C3=NCC(C)(C)S3)CC2)cc1`: 14.3%; for `CN(C)C(=O)c1ccn(COc2ccccc2Cl)n1`: 6.91%; for `COCCN1CCN(C(=O)c2cc(C(C)C)on2)[C@H]2CS(=O)(=O)C[C@H]21`: -12%.
Consider `O=C(COc1coc(CN2CCOCC2)cc1=O)Nc1ccc(Cl)cc1`, for which the cytotoxicity at 10 µM is -6.51%.
The result for `CC(O)CN1CCN(C(=O)c2ccn(-c3ccc(F)cc3)n2)CC1` (stereo not given) reads -6.11%; that for `O=C(CN1CCCS1(=O)=O)Nc1cccc(COC2CCCCC2)c1`, 0.568%.
The result for `CCc1c(C)nc2ccccc2c1N1CCC(NC(C)=O)CC1` reads 11.2%; that for `Cc1cnc(CCNC(=O)NCCc2ccc(O)cc2)s1`, -0.276%.
Take `Cc1ccc(N2CCN(C(=O)[C@@H]3CCC(=O)N3)CC2=O)cc1`: the cytotoxicity at 10 µM is -4.18%.
The result for `COc1ccc(-c2cnc(CN3CCCC3CO)o2)cc1` (stereo not given) reads 9.38%; that for `O=C(NCCCNC(=O)c1ccccc1)Nc1ccc(F)cc1F`, 5.55%; that for `Cc1ccc2nc(C)cc(NCCNS(=O)(=O)c3cccnc3)c2c1`, 13.5%.
The same measure for `CCC(C)NC(=O)Cc1c(C)nc2c(c1C)c(=O)[nH]n2C` (stereo not given): -11.4%; for `Cc1nnc([C@H]2C[C@@H]3CCN(C(=O)C4CCOCC4)C[C@H]3O2)[nH]1`: 16.5%; for `CC(C)(C)c1noc(OCC(=O)NC2CCCC2)n1`: 2.68%.
Consider `CN(CC(=O)NCc1ccccn1)CC1CCCN1c1cccnn1` (stereo not given), for which the cytotoxicity at 10 µM was -5.47%.
On to `Cc1csc(C(Cc2cccs2)NCc2cc3c(cc2C)OCO3)n1` (stereo not given), for which the cytotoxicity at 10 µM was -8.9%.
For `O=c1[nH]c2cc3c(cc2cc1CN1CCCC1c1ccccn1)CCC3` (stereo not given), the cytotoxicity at 10 µM is -2.11%.
The same measure for `COCCN1Cc2ccccc2C2(CCN(C(=O)c3ccco3)CC2)C1`: 5.85%; for `Cc1nc(NC(=O)c2c(-n3cnnn3)sc(C)c2C)sc1C`: 2.13%.
The result for `CCc1nnc(Nc2cccc(C3CCN(C)CC3)n2)s1` reads -28.6%; that for `Cc1cccc(C)c1OCC(=O)Nc1cccn(C)c1=O`, 4.08%.
For the compound `COc1c(C2CCCN2Cc2cccc(C(N)=O)c2)c(C)nn1C` (stereo not given), the cytotoxicity at 10 µM was -8.18%.
The same measure for `CS(=O)(=O)N1CCCCC12CCN(c1nncs1)CC2`: 10.6%; for `COc1ccccc1CC1CCCN(C(=O)c2cc[nH]n2)C1` (stereo not given): 6.11%.
The result for `CCOC(=O)Cn1c(=O)nc(N)c2c(-c3ccc(OC)cc3)csc21` reads -33.2%; that for `COc1ccccc1C(C#N)NC(=O)c1cccc2c1oc(=O)n2C` (stereo not given), 3.3%.
The same measure for `CCN(C)C[C@H]1CC[C@@H](Cc2ccc3c(cnn3C)c2)O1`: -0.957%; for `COCCn1c2c(ccc1=O)CC(NCc1cnn(C)c1)CC2` (stereo not given): -103%.
As to `COc1ccc(OC2CCN(C(=O)[C@@H](N)Cc3c[nH]cn3)CC2)cc1`, the cytotoxicity at 10 µM worked out at 0.653%.
As for `O=C(CC1CC1)N1CC[C@H]2OCC[C@@]2(COc2ncccc2F)C1`, the cytotoxicity at 10 µM is -134%.
With `CS(=O)(=O)CC(=O)N1C[C@@H]2CN(Cc3ccoc3)CCO[C@@H]2C1`, the cytotoxicity at 10 µM is -69.2%.
As to `CCCOCC1CCN(C(=O)Cn2ncc(N3CCCC3)cc2=O)C1` (stereo not given), the cytotoxicity at 10 µM came to 3.41%.

For the origin of these results see ChEMBL document CHEMBL4513216, “Probing the Open Global Health Chemical Diversity Library for Multistage-Active Starting Points for Next-Generation Antimalarials” (ACS Infect Dis, 2020).
